Test results published in ChEMBL document CHEMBL1141882, “Synthesis and biological testing of purine derivatives as potential ATP-competitive kinase inhibitors” (J Med Chem, 2005).

Key:
[1] = biological target: Glycogen synthase kinase-3 beta (Homo sapiens) (UniProt P49841); assay: Inhibition of human Glycogen synthase kinase-3 beta at 30 uM
Summary of the method: (§1)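 Kinase activity assayed with ATP at 100 µM, deliberately higher than usual assay ATP levels because the inhibitors are assumed ATP-competitive. Results are reported as percent inhibition of each kinase.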

[2] = biological target: RAC-alpha serine/threonine-protein kinase (Homo sapiens) (UniProt P31749); assay: Inhibition of human Protein kinase B alpha at 30 uM; summary of the method: as §1
Chain of RAC-alpha serine/threonine-protein kinase (Homo sapiens) (P31749 whole entry): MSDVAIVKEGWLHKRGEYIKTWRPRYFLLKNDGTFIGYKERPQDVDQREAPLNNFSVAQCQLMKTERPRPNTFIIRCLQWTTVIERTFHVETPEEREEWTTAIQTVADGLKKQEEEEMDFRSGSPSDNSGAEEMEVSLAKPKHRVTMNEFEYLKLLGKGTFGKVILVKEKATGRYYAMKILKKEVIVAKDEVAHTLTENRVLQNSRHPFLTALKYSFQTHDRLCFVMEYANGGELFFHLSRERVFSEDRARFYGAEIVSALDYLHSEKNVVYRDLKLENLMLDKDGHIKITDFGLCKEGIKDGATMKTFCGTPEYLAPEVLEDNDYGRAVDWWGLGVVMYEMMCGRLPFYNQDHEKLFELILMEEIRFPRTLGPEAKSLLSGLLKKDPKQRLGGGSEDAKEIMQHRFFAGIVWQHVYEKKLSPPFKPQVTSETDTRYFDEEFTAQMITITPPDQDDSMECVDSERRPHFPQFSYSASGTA

[3] = biological target: Mitogen-activated protein kinase 8 (Homo sapiens) (UniProt P45983); assay: Inhibition of human c-Jun N-terminal kinase-1 alpha-1 at 30 uM; summary of the method: as §1
Chain of Mitogen-activated protein kinase 8 (Homo sapiens) (P45983 whole entry): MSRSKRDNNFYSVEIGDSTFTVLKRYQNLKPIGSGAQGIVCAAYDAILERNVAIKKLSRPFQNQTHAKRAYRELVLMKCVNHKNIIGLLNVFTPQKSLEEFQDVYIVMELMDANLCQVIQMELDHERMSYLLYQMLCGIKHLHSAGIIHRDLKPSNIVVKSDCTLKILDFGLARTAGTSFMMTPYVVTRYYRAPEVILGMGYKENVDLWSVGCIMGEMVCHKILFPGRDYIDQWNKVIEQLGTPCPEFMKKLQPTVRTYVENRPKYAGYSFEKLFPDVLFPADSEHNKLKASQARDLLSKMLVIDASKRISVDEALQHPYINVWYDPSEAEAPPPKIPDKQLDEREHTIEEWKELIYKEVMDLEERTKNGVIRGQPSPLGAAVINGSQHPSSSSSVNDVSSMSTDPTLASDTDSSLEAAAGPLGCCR

[4] = biological target: Rho-associated protein kinase 2 (Homo sapiens) (UniProt O75116); assay: Inhibition of human Rho-dependent protein kinase-II at 30 uM
Chain of Rho-associated protein kinase 2 (Homo sapiens) (O75116 whole entry, looked up): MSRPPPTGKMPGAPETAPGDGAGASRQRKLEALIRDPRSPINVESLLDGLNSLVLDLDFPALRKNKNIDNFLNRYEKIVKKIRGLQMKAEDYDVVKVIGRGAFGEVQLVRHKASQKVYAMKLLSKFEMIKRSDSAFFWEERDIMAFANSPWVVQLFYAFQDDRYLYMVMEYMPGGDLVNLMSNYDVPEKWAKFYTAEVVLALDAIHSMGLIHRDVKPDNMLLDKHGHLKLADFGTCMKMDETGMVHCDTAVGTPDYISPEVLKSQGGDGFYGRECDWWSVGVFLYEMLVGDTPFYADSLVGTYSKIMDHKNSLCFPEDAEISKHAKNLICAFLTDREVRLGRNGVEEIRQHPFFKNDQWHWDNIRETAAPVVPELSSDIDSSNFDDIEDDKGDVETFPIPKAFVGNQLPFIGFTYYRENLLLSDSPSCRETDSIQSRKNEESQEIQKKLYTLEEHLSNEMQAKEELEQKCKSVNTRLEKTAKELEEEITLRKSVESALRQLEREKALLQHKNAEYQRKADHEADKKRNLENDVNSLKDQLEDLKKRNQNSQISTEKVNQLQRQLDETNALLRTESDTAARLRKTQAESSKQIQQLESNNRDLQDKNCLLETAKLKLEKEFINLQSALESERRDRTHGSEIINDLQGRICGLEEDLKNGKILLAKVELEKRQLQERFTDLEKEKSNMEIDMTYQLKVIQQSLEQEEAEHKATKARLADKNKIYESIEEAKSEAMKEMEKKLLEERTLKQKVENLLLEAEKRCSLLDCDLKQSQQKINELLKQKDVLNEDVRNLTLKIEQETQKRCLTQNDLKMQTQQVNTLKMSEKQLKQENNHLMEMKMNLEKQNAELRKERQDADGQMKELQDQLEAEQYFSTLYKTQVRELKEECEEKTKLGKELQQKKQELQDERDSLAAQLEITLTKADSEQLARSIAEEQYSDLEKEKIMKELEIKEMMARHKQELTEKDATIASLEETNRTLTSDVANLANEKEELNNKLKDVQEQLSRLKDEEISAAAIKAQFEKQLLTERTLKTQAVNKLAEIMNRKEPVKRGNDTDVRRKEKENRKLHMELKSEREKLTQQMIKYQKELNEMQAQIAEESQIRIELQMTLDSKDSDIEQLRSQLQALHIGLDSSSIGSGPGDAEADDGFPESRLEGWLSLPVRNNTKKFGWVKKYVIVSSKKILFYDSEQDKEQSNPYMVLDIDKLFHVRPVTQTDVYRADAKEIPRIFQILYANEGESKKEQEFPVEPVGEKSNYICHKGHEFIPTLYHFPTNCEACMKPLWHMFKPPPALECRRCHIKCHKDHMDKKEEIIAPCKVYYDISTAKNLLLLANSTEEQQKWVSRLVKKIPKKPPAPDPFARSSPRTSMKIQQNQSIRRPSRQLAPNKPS

[5] = biological target: Mitogen-activated protein kinase 9 (Homo sapiens) (UniProt P45984); assay: Inhibition of human c-Jun N-terminal kinase-2 alpha-2 at 30 uM; summary of the method: as §1
Chain of Mitogen-activated protein kinase 9 (Homo sapiens) (P45984 whole entry, looked up): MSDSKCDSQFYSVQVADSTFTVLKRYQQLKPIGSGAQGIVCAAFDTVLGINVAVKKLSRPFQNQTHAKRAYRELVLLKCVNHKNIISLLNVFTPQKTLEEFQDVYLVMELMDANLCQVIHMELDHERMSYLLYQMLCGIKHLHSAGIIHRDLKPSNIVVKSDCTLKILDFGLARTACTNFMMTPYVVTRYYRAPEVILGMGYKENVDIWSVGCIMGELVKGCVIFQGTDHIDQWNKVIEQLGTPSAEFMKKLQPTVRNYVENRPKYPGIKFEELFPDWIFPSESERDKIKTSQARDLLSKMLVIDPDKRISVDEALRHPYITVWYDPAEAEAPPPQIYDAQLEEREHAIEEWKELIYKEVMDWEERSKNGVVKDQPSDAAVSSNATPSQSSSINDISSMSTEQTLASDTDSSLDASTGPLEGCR

[6] = biological target: RAF proto-oncogene serine/threonine-protein kinase (Homo sapiens) (UniProt P04049); assay: Inhibition of human RAF proto-oncogene serine/threonine-protein kinase at 30 uM; summary of the method: as §1
Chain of RAF proto-oncogene serine/threonine-protein kinase (Homo sapiens) (P04049 whole entry): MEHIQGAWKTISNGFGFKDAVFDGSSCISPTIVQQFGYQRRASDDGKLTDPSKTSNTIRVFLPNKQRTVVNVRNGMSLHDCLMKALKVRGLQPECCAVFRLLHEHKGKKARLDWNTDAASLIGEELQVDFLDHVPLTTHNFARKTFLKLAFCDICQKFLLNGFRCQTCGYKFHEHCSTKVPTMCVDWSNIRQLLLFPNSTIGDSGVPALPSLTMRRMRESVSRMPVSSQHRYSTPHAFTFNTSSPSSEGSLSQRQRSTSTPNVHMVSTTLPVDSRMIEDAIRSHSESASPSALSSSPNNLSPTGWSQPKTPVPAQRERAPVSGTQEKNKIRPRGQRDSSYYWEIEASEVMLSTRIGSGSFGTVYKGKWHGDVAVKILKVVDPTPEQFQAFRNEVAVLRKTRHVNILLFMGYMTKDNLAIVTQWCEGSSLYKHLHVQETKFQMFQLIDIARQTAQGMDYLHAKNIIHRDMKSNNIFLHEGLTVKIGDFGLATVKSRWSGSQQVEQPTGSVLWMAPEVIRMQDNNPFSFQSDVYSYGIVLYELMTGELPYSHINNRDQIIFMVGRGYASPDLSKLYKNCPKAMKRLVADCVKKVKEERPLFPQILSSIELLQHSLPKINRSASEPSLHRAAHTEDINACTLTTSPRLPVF

[7] = biological target: Mitogen-activated protein kinase 1 (Homo sapiens) (UniProt P28482); assay: Inhibition of human Mitogen-activated protein kinase 2 at 30 uM; summary of the method: as §1
Chain of Mitogen-activated protein kinase 1 (Homo sapiens) (P28482 whole entry): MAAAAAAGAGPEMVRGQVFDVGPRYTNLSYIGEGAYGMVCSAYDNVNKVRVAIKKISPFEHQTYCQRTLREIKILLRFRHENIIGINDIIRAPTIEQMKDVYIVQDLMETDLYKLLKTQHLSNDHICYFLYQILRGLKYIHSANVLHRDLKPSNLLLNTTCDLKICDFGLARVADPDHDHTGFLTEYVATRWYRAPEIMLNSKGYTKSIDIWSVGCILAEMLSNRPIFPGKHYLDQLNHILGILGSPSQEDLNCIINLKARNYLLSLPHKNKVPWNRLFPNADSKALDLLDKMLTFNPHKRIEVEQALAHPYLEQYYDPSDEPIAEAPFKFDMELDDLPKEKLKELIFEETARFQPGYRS

[8] = biological target: Dual specificity mitogen-activated protein kinase kinase 1 (Homo sapiens) (UniProt Q02750); assay: Inhibition of human Mitogen activated protein kinase kinase 1 (MEK1) at 30 uM; summary of the method: as §1
[9] = biological target: Tyrosine-protein kinase Lck (Homo sapiens) (UniProt P06239); assay: Inhibition of human lymphocyte protein tyrosine kinase Lck at 30 uM; summary of the method: as §1
[10] = biological target: Protein kinase C alpha type (Homo sapiens) (UniProt P17252); assay: Inhibition of human Protein kinase C alpha; design: concentration or dose not given beside the values; settings: concentration not given here
[11] = biological target: Ca2+/calmodulin-dependent protein kinase II (CaM kinase II) (Rattus norvegicus) (UniProt P11275+P08413+P15791+P11730); assay: Inhibition of rat Calcium/calmodulin-dependent protein kinase type II at 30 uM; format: protein assay; summary of the method: as §1
[12] = biological target: Mitogen-activated protein kinase 10 (Rattus norvegicus) (UniProt P49187); assay: Inhibition of rat c-Jun N-terminal kinase-3 at 30 uM; summary of the method: as §1
Chain of Mitogen-activated protein kinase 10 (Rattus norvegicus) (P49187 whole entry): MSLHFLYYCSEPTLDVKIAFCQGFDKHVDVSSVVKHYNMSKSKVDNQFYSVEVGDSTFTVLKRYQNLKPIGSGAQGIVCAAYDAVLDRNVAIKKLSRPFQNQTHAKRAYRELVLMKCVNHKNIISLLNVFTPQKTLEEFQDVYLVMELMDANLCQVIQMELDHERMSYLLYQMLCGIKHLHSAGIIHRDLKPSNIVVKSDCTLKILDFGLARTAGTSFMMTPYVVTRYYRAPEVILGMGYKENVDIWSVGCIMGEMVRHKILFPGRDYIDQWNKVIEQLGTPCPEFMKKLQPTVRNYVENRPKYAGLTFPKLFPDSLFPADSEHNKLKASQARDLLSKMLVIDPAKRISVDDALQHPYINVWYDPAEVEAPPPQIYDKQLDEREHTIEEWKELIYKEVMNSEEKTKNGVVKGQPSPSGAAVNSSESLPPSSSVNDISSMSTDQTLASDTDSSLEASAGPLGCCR

[13] = biological target: cAMP-dependent protein kinase (PKA) (Homo sapiens) (UniProt P22694+P17612+P22612); assay: Inhibition of human cAMP-dependent protein kinase (PKA); format: protein assay; design: concentration or dose not given beside the values; settings: concentration not given here
[14] = biological target: Mitogen-activated protein kinase 14 (Homo sapiens) (UniProt Q16539); assay: Inhibition of human stress-activated protein kinase-2 alpha (p38 MAP-kinase) at 30 uM; summary of the method: as §1
Chain of Mitogen-activated protein kinase 14 (Homo sapiens) (Q16539 whole entry): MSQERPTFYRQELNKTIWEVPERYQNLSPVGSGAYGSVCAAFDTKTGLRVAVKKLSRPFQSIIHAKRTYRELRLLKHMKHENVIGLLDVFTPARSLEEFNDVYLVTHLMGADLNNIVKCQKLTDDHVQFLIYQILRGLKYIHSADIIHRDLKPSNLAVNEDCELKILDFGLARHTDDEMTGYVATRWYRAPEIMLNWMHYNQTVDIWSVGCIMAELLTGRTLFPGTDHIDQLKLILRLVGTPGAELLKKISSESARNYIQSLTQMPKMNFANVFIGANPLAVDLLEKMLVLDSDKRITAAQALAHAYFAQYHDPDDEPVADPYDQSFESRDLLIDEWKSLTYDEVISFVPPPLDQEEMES

Chain of Glycogen synthase kinase-3 beta (Homo sapiens) (P49841 whole entry, looked up): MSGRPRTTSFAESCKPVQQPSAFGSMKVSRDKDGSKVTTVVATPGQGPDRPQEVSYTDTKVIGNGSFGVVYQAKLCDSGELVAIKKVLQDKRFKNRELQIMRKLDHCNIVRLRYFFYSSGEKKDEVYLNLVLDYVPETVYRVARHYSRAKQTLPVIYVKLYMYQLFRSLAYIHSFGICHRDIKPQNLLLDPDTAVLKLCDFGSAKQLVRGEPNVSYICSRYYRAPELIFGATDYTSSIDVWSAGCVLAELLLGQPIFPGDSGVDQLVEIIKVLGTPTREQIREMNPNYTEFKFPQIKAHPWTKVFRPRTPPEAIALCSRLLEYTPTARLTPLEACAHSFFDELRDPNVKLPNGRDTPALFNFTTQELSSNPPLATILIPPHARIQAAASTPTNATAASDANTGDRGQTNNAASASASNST

inhibition [1] [%] | inhibition [2] [%] | inhibition [3] [%] | inhibition [4] [%] | inhibition [5] [%] | inhibition [6] [%] | inhibition [7] [%] | inhibition [8] [%] | inhibition [9] [%] | inhibition [10] [%] | inhibition [11] [%] | inhibition [12] [%] | inhibition [13] [%] | inhibition [14] [%] | SMILES
0 | 0 | 0 | 37 | 1 | 29 | 12 | 2 | 13 | 9 | 0 | 8 | 10 | 72 | Fc1ccc(Sc2ncnc3[nH]cnc23)cc1
0 | 0 | 10 | 6 | 10 | 12 | 12 | 6 | 2 | 7 | 5 | 9 | 1 | 38 | Cn1cnc2c(Sc3ccc(F)cc3)ncnc21
7 | 0 | 1 | 5 | 0 | 25 | 11 | 7 | 19 | 2 | 0 | 17 | 1 | 7 | Nc1ncnc2c1ncn2Cc1ccccc1
1 | 1 | 0 | 1 | 0 | 0 | 0 | 6 | 0 | 0 | 3 | 0 | 0 | 64 | c1ccc(Cn2cnc3c(Sc4ccccc4)ncnc32)cc1
1 | 0 | 0 | 33 | 0 | 6 | 13 | 0 | 5 | 3 | 0 | 0 | 8 | 54 | c1ccc(Sc2ncnc3[nH]cnc23)cc1
0 | 42 | 0 | 1 | 0 | 12 | 0 | 4 | 5 | 13 | 1 | 12 | 3 | 44 | Cn1c(-c2ccccc2)nc2c(Sc3ccccc3)ncnc21

The remaining lines, values behind:

SMILES | inhibition [1] [%] | inhibition [2] [%] | inhibition [3] [%] | inhibition [4] [%] | inhibition [5] [%] | inhibition [6] [%] | inhibition [7] [%] | inhibition [8] [%] | inhibition [9] [%] | inhibition [10] [%] | inhibition [11] [%] | inhibition [12] [%] | inhibition [13] [%] | inhibition [14] [%]
c1ccc(-[n+]2c[nH]c3ncncc32)cc1 | 4 | 0 | 0 | 0 | 0 | 0 | 0 | 0 | 2 | 4 | 0 | 3 | 0 | 0
Clc1ncnc2c1ncn2Cc1ccccc1 | 0 | 0 | 0 | 3 | 0 | 4 | 0 | 3 | 0 | 17 | 7 | 16 | 2 | 11
CSc1ccc(-c2nc3c(Sc4ccc(F)cc4)ncnc3n2C)cc1 | 5 | 0 | 3 | 0 | 5 | 1 | 0 | 4 | 1 | 0 | 7 | 3 | 0 | 15
Cn1cnc2c(-c3ccc(F)cc3)ncnc21 | 3 | 0 | 5 | 10 | 3 | 9 | 0 | 1 | 5 | 8 | 12 | 14 | 0 | 16
Cn1c(-c2ccc(S(C)(=O)=O)cc2)nc2c(Sc3ccc(F)cc3)ncnc21 | 0 | 4 | 0 | 0 | 2 | 6 | 0 | 0 | 10 | 7 | 0 | 5 | 3 | 19
Cn1cnc2c(Nc3ccccc3)ncnc21 | 26 | 0 | 0 | 0 | 0 | 44 | 42 | 4 | 18 | 2 | 0 | 5 | 0 | 0
Fc1ccc(Cn2cnc3ncnc(Cl)c32)cc1 | 0 | 0 | 6 | 7 | 9 | 20 | 1 | 4 | 0 | 13 | 8 | 21 | 0 | 17
Cn1c(-c2ccc([S+](C)[O-])cc2)nc2c(Sc3ccc(F)cc3)ncnc21 (stereo not drawn) | 4 | 10 | 0 | 0 | 1 | 4 | 0 | 1 | 30 | 15 | 12 | 10 | 4 | 44
Nc1[nH]cnc2ncnc1-2 | 0 | 0 | 0 | 28 | 0 | 14 | 17 | 9 | 19 | 6 | 0 | 10 | 14 | 7
Fc1ccc(Nc2[nH]cnc3ncnc2-3)cc1 | 0 | 18 | 13 | 52 | 0 | 24 | 48 | 34 | 42 | 17 | 2 | 10 | 40 | 30
Fc1ccc(-[n+]2c[nH]c3ncncc32)cc1 | 0 | 0 | 1 | 2 | 0 | 0 | 0 | 0 | 9 | 2 | 0 | 4 | 0 | 0
